# UPR XBP1 act – activators of adaptive XBP1 UPR arm, primary screen, cell-based, CHO-XBP1 luciferase reporter, luminescence, uHTS | IRE1-XBP1 UPR activation; percent of tunicamycin response, DMSO as zero | activation, % at 20 µM | 330,000 tested, 0.33% active;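 active means versus positive control, 20 µM dose yields 30% or more activation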;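 further: 100% = tunicamycin at 10 µg/mL and 0% = DMSO only wells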
#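 Material: CHO-XBP1 cells stably carrying IRE1-XBP1-driven luciferase reporter | Medium: F12 with 10% serum | Compound dosing: 20 µM single concentration, DMSO 1% | Incubation: Overnight seeding at 37 °C, 6 h compound treatment at 37 °C | Detection: Steady-Glo luminescence read | Read-out basis: % activation of reporter signal versus tunicamycin and DMSO controls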
# Dynein transport – inhibitors of GR-EGFP nuclear translocation, primary screen, dynein cargo transport inhibitor project, imaging, high-content, 3617.4 mouse cells. 220,000 tested, 0.47% active. z-score, hits read low. test concentration mostly 20 µM; stimulated with dexamethasone, 1 µM; hits give low values;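 active means plate z-score of nuclear minus cytoplasmic receptor signal below a set negative limit, without overly bright fluorescence or cell loss, cut at about -3.5 in these data, passing the limit was not always enough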;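 further: z-score of nuclear minus cytoplasmic ring GR-EGFP intensity difference per well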
#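 medium = tetracycline-free induction medium containing charcoal-stripped FBS | probe or stimulus = dexamethasone, 1.0 µM final | timing = 48 h induction, then 1 h compound, then 30 min agonist, 37 °C | detection = automated 10x imaging of fixed Hoechst-stained cells | read-out basis = nuclear versus cytoplasmic GR-EGFP signal, averaged per well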
# CHOP inhibitor – inhibitors of CHOP promoter induction, primary screen, cell-based, unfolded protein response, luciferase reporter | inhibition, % at 10 µM | CHO-K1 CHOP-promoter luciferase, tunicamycin-induced, 15-18 h | 220,000 tested, 3.8% active;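 active means compounds that reduced the stress-induced luciferase reporter signal by more than about 70% of percent inhibition, limit read from the data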;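 further: 0% = tunicamycin plus vehicle and 100% = wells without tunicamycin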
# T cruzi inh – inhibitors of intracellular T. cruzi growth, primary screen, luminescence, NIH3T3 host cells. inhibition, % (no concentration beside the values). T. cruzi beta-gal in NIH3T3, 90 h. 300,000 tested, 1.4% active;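 active means mean inhibition across valid replicates above about 55%, limit read from the data; inconclusive means mean below that limit but half or more replicates reach it; inactive means mean below it, under half of replicates reach it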;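 further: signal also drops with host cell toxicity which is not excluded here; 0% = plate median of DMSO wells and 100% = zero luminescence signal; higher percent means less beta-gal luminescence so fewer parasites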
#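 compound dosing = single 50 nL compound addition per well in DMSO | material = NIH/3T3 host cells with β-galactosidase reporter T. cruzi | input = 5,000 host fibroblasts per well | timing = ≥90 h infection period, 3 h prior cell attachment | read-out basis = percent inhibition of parasite-derived β-gal signal | detection = GalScreen β-gal luminescence, detergent lysis, 60 min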
# Lmaj promast – Leishmania major promastigote growth inhibition, primary screen; 200,000 tested, 9% active; inhibition, % at 10 µM; Leishmania major promastigotes, resazurin fluorescence viability; AID 1063, 2008; in the data active means inhibition above about 50%;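 further: promastigotes grown with compound for 44 hours at 28 °C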
# CHOP UPR activ – activators of apoptotic CHOP UPR arm, primary screen, cell-based, CHO-CHOP luciferase reporter, luminescence, uHTS; UPR activation; percent of tunicamycin response over DMSO baseline; activation, % at 10 µM; 330,000 tested, 0.34% active;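 active means at 10 µM dose, activation of 40% or more, normalized to positive control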;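 further: 100% = tunicamycin at 10 µg/mL and 0% = DMSO alone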
#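 Assay system: CHO-CHOP cells, stable luciferase reporter of PERK-eIF2a-CHOP signalling / Buffer or medium: F12 plus 10% serum / Compound dosing: one dose, 10 µM in 0.5% DMSO / Times: 6 h compound treatment, 37 °C / Technique: luciferase luminescence / Read-out: % reporter activation, DMSO baseline versus tunicamycin full activation / Benchmarks: tunicamycin and DMSO controls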
# Numbers without * were called inactive; u = inconclusive; x = no result shown. The sample as a whole holds a higher share of hits than the screen did.
SMILES,UPR XBP1 act,Dynein transport,CHOP inhibitor,T cruzi inh,Lmaj promast,CHOP UPR activ
COc1cc2nc(C3CCC3)nc(N3CCN(c4ccccn4)CC3)c2cc1OC,5.3,-0.959,48.3,22.6,54.2*,1.6
Cc1ccc(CN2CCN(Cc3cccc4nccnc34)CC2CCO)cc1 (stereo unspecified),1.6,-0.0577,14.7,52.9,x,-1.6
O=C(O)CCC(=O)Nc1ccccc1C(=O)NCc1ccccc1,-2.7,-0.839,8.2,10.7,50.7*,1.4
Cc1ccc(OCC(O)CN2CCN(c3ccc(C)cc3)CC2)cc1 (stereo unspecified),-1.9,x,x,7.4,x,-0.4
COCCCNCCCOc1ccc(C)cc1Br,-1.0,-0.11,23.3,43.5,98.9*,2.0
COc1ccc(-n2c(-c3ccc(Br)cc3)n[nH]c2=S)cc1,-3.7,x,x,-1.7,x,-0.8
Clc1nssc1=Nc1ccccc1,x,-0.529,85.6*,x,-6.3,x
O=C(NCc1ccco1)/C(=C/c1ccc(Br)cc1)NC(=O)c1ccco1,-0.9,x,x,12.1,x,3.4
COc1ccc(/C=C/C(=O)NC(=S)NNC(=O)c2cc(OC)c(OC)c(OC)c2)cc1,5.1,-0.416,89.4*,-15.2,x,-1.3
Cc1ccc(OCCOCCNC(C)(C)C)c([N+](=O)[O-])c1,0.0,-0.231,-26.7,-4.5,91.8*,-0.3
O=C(CSc1nc(-c2ccccc2)cc(C(F)(F)F)n1)NCc1cccs1,1.8,0.743,82.3*,-3.2,26.3,-1.1
COc1ccc(-c2n(Cc3ccccc3)c3ccccc3[n+]2Cc2ccccc2)cc1,-1.8,-0.424,-2.3,45.3,99.6*,-1.8
O=C1CSC(=Nc2ccccc2)N1Cc1ccccc1,0.3,0.251,4.6,-7.5,5.4,-2.6
COc1ccc(/C=N/NC(=O)Cc2csc(Nc3cccc(C(F)(F)F)c3)n2)cc1C,-2.6,2.93,81.2*,22.4,19.2,2.3
COc1cccc(OC)c1C(=O)Nc1cc(C)nn1-c1nc2ccccc2[nH]1,12.6,0.536,19.7,43.0,65.8*,-0.5
COc1cccc(CNC(=O)CN(c2ccc(C(C)C)cc2)S(=O)(=O)c2c(C)noc2C)c1,-4.9,x,x,24.9,x,-0.7
COc1ccc(CN2CCNC(=O)C2CC(=O)N(C)CCCN2CCOCC2)cc1C (stereo unspecified),-7.0,x,x,-20.3,x,2.2
COc1ccc(C)cc1NC(=O)CSc1ccc(-c2ccco2)nn1,-1.5,x,x,-2.4,x,3.1
Cc1cc(C)nc(Sc2nc(C)nc3c2oc2ccccc23)n1,5.1,-0.165,-4.4,-21.3,71.8*,1.1
Cc1ccc(S(=O)(=O)N(C)c2c(C)ccc(S(=O)(=O)N3CCN(C)CC3)c2C)cc1,-1.5,-0.394,2.2,16.7,3.9,-1.7
COc1ccc(OCC(=O)N2c3ccc(C)cc3C3CN(C)CCC32)cc1 (stereo unspecified),-0.3,0.348,5.0,-5.0,2.1,-0.9
Oc1[nH]c2ccccc2c1N=Nc1ccccc1F,6.2,-0.878,91.1*,10.1,39.8,9.4
CC(C)(C)NC(=O)C(c1c[nH]c2ccccc12)N(C(=O)Cn1nnc(-c2ccc(Cl)cc2)n1)c1ccccc1F (stereo unspecified),-2.8,-0.586,40.8,55.3*,50.6*,0.2
CC1Cc2cc(/C(O)=C3/C(=O)C(=O)N(CCCN4CCOCC4)C3c3ccc(C(C)C)cc3)ccc2O1 (stereo unspecified),-1.9,x,x,-9.1,x,0.5
COc1ccc(-n2c(N)c(-c3nc4ccccc4n3C)sc2=S)cc1,2.7,0.088,28.0,18.9,-5.2,1.7
SMILES,UPR XBP1 act,Dynein transport,CHOP inhibitor,T cruzi inh,Lmaj promast,CHOP UPR activ
CCNc1ccc(Br)cc(C(=O)/C=C/c2ccccc2Cl)c1=O,4.3,-1.91,x,-25.3,98.6*,0.7
Cc1cccc2sc(N(CCCN(C)C)C(=O)c3nc4ccccc4s3)nc12,1.0,1.68,75.1*,44.5,77.7*,3.2
O=C(Nc1cccc(-c2ccc(N3CCOCC3)nn2)c1)c1ccc(F)cc1F,4.3,x,x,-4.8,x,4.9
Cc1ccc(-n2c(-c3ccccc3)c[n+]3c2CCC3)cc1,1.2,-0.934,3.3,47.8,97.6*,-2.0
O=S(=O)(c1cccc(NC(=S)N2CCN(c3cccc(Cl)c3)CC2)c1)C(F)F,0.1,-0.866,70.0*,18.9,-0.5,-2.8
O=S(=O)(c1ccc(F)cc1)c1nc(-c2ccccc2)oc1N1CCOCC1,-1.5,x,x,9.7,x,0.9
C/C(=N/Nc1ccnc2cc(Cl)ccc12)c1ccc(N)cc1,3.7,x,x,60.2*,x,3.0
CC(C)c1nc(SCC(=O)c2ccc(F)cc2)c2ccccc2n1,5.9,-0.251,83.7*,15.4,12.3,-0.7
Fc1ccc(N=c2ssnc2Cl)c(F)c1,-4.3,-2.87,82.4*,-18.0,-1.5,1.8
COCCn1c(SCC(=O)c2c[nH]c3ccccc23)nnc1-c1ccncc1,-0.4,0.653,-5.4,-9.0,82.9*,1.4
Cc1ccsc1C(C(=O)NC(C)(C)C)N(C(=O)c1csnn1)c1ccccc1 (stereo unspecified),-3.4,0.0759,-9.1,-8.6,-0.1,-2.4
COc1ccc(C2=CSC3=NCCN23)cc1,-0.1,x,x,-3.6,x,0.9
O=C(Oc1c(Cl)cc(Cl)c2cccnc12)c1ccco1,2.9,-0.416,43.0,68.1*,97.9*,0.0
CC(C)COc1ccc(C(=O)OCCN2CCOCC2)cc1,x,-0.249,18.4,1.4,-0.5,x
Cc1[nH]c2ccccc2c1C(c1ccncc1)N1CCCCC1 (stereo unspecified),-5.2,0.26,-55.5,28.4,40.6,-0.1
CCCSC1=C(C#N)C(c2cccs2)CC(=O)N1 (stereo unspecified),-1.7,1.91,30.1,-14.6,x,-1.1
CCN(CCCNC(=O)COc1cc(=O)n(CC)c2ccccc12)c1ccccc1,-0.2,1.46,34.9,46.7,53.1*,1.9
Cc1cc2c(c(=O)o1)C(c1cccs1)C(C#N)=C(N)O2 (stereo unspecified),-6.0,-0.512,16.0,5.6,61.5*,0.0
Cc1ccccc1N1CCN(C2CCCN(C(=O)CCn3cnnn3)C2)CC1 (stereo unspecified),-2.8,x,x,8.1,x,-0.5
CC(c1ccccc1)N1C(=O)NC(NC(=O)C(C)(C)C)(C(F)(F)F)C1=O (stereo unspecified),-2.4,-0.0885,11.8,-7.0,51.7*,0.8
COC(=O)c1cc(-c2ccccc2)sc1N,5.6,0.00933,16.4,-10.3,-6.7,6.1
CC(=O)Nc1nnc(SCC(=O)Nc2nc(C)cs2)s1,1.8,x,x,-6.7,x,1.2
